Here are results for 39 molecules from ChEMBL document CHEMBL4513216, “Probing the Open Global Health Chemical Diversity Library for Multistage-Active Starting Points for Next-Generation Antimalarials” (ACS Infect Dis, 2020).

The series is described as follows: Toxicity liver stage against HepG2, at 10uM. The series is classed as cell-based. Details: test concentration 10 uM, cell line HepG2-A16-CD81EGFP. As to conditions: human, HepG2-A16-CD81EGFP cells; read-out: INHIBITION
An outline of the steps:
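Uninfected HepG2-A16-CD81EGFP cells, 3 × 10^3 per well, 1536-well, plated on prespotted compound at 10 μM final, parasite-free screening media added to match infected plates; puromycin 10 μM positive, DMSO 0.5% negative; run in parallel with 48 h PbLuc assay at 37 °C, 5% CO2; viability by CellTiter-Glo luminescence, normalized to controls.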
As to `CC1=C(C#N)C(=O)N(C)C(=O)/C1=C\C1=Cc2ccccc2OC1`, the cytotoxicity at 10 µM is -39.4%.

Take `Cc1nc(NC(=O)c2c(-n3cnnn3)sc3c2CCCC3)sc1C`: the cytotoxicity at 10 µM was 2.03%.

Take `CCCc1cc(=O)[nH]c(-n2nc(C3CC3)cc2N)n1`: the cytotoxicity at 10 µM came out at 31.3%.

Regarding `CC(C)c1cc(=O)[nH]c(-n2nc(C3CC3)cc2N)n1`, the cytotoxicity at 10 µM was 33.9%.

Consider `CC(C)(C)n1nnnc1CN(Cc1ccccc1)Cc1ccccc1Cl`, for which the cytotoxicity at 10 µM was determined as 8.56%.

Turning to `Cn1cncc1CN1CCCC1c1cncc(Oc2ccc(Cl)cc2)n1` (centres undefined), the cytotoxicity at 10 µM stood at 11%.

As to `CN(C)S(=O)(=O)N1CCCC(c2cccc(Cc3ccc(F)cc3)n2)C1` (centres undefined), the cytotoxicity at 10 µM amounted to 38.9%.

On to `COC1CCN(c2ccc(NC(=O)C3CC3)cc2C(F)(F)F)CC1`, for which the cytotoxicity at 10 µM came to 39.5%.

For `Cc1sc(NC(=O)CN2CCCC(c3ncc[nH]3)C2)c(C)c1C` (centres undefined), the cytotoxicity at 10 µM was found to be 28.1%.

On to `CCN(CC(C)C#N)C(=O)CNc1ccc(C(N)=O)c(C)c1` (centres undefined), for which the cytotoxicity at 10 µM came out at 8.54%.

On to `COc1cc(C(=O)NS(=O)(=O)c2cc(Cl)sc2Cl)ccc1OC(F)F`, for which the cytotoxicity at 10 µM was -13.9%.

As to `CC(C)Oc1ccc(NCc2ccc([S+](C)[O-])cc2)c(F)c1` (centres undefined), the cytotoxicity at 10 µM was found to be 22.4%.

On to `CCCn1nc2c(cc1=O)CN(c1ncnc3ccsc13)CC2`, for which the cytotoxicity at 10 µM worked out at 49.5%.

`Cc1ccsc1C(=O)Nc1ccc(N2CCC(O)CC2)c(C#N)c1`: the cytotoxicity at 10 µM came out at 33.2%.

Consider `CCc1nc(CNc2cc(Cl)ccc2OCC2CCCO2)no1` (centres undefined), for which the cytotoxicity at 10 µM was determined as 8.84%.

On to `COc1ccccc1C1(CNc2nnc(C)c(C)c2C#N)CCCC1`, for which the cytotoxicity at 10 µM was 34.4%.

As for `NC(=O)c1ccc(N2CCCCC2)c(NC(=O)c2cc(F)ccc2F)c1`, the cytotoxicity at 10 µM was determined as 7.57%.

As to `CCn1nc2c(cc1=O)CN(c1ncnc3ccsc13)CC2`, the cytotoxicity at 10 µM is 49.6%.

For the molecule `CC(C)n1nc2c(cc1=O)CN(c1ncnc3ccccc13)CC2`, the cytotoxicity at 10 µM was 52.2%.

For the molecule `CNC(=O)c1cccnc1N1CCC(Oc2ccc(F)cc2)CC1`, the cytotoxicity at 10 µM is 3.41%.

As for `COc1cc(N2CCC3(CC2)CN(CCO)c2ccccc23)ncn1`, the cytotoxicity at 10 µM was 19.7%.

In the case of `COC[C@@]12CCO[C@@H]1CCN(C(=O)C1CC(F)(F)C1)C2`, the cytotoxicity at 10 µM was -97.4%.

With `Fc1ccc(N2CCCN(c3ccc(Cn4ccnc4)cn3)CC2)cc1`, the cytotoxicity at 10 µM is 26.2%.

As for `Cc1nc2c(c(NCC(O)C(F)(F)F)n1)CCNCC2` (centres undefined), the cytotoxicity at 10 µM was found to be 5.37%.

As for `Cn1ncnc1-c1ccnc(NCCCc2ccncc2)n1`, the cytotoxicity at 10 µM is -1.41%.

Take `OC1CCN(c2ccnc(NCCc3ccccc3Cl)n2)C1` (centres undefined): the cytotoxicity at 10 µM was 39.3%.

`NCC1Cc2cccc(-c3nccc(N4CCC(O)CC4)n3)c2O1` (centres undefined): the cytotoxicity at 10 µM is -14.9%.

In the case of `Cc1ccc(CN2CCN(C(=O)c3ccc(Br)o3)CC2)cc1`, the cytotoxicity at 10 µM was found to be 1.16%.

With `CCCn1cc(S(=O)(=O)N[C@H]2CN(CCO)C[C@@H]2C2CC2)cn1`, the cytotoxicity at 10 µM was -11.3%.

`OCC1CCCCN1c1ccc(-c2nc(-c3ccccc3F)no2)cn1` (centres undefined): the cytotoxicity at 10 µM came out at 51.2%.

On to `Cc1cc(SCC(=O)O)nc2nn(CC(F)F)c(C)c12`, for which the cytotoxicity at 10 µM was determined as 45.5%.

As to `Cc1ccc(CN(CCCn2ccnc2)Cc2c(F)cccc2F)s1`, the cytotoxicity at 10 µM stood at 2.76%.

Consider `Clc1ccc(-c2ccc(C3CNCCO3)nc2)cc1` (centres undefined), for which the cytotoxicity at 10 µM was -5.86%.

Take `Cn1ccnc1CN1CCC2(CC1)CN(c1ccccn1)CCO2`: the cytotoxicity at 10 µM is -0.335%.

With `CCS(=O)(=O)N1CCc2c(CN3CCOCC3)cncc2C1`, the cytotoxicity at 10 µM was determined as 4.35%.

For `COc1cc(N2CCC3(CCN(Cc4nccs4)CC3)C2)ncn1`, the cytotoxicity at 10 µM was -36%.

As for `Cc1ccc(CN2CC[C@@H]3[C@@H]2CCN3C(=O)Cc2cccs2)o1`, the cytotoxicity at 10 µM is -119%.

`Cc1cnc(N2CCc3c(CNc4ccnc(C)n4)cncc3C2)nc1`: the cytotoxicity at 10 µM is -39.1%.

With `FC1(F)CCN(Cc2ccncc2)CC12CCN(c1cccnc1)C2` (centres undefined), the cytotoxicity at 10 µM is -94.8%.
